Where a name gives a salt, the structure may show the parent alone.
Assays:
[1] = test system: MiaPaCa-2 cells; experiment: Cytotoxicity in 2D culture, Alamar blue assay; assay type: cell-based; settings: Homo sapiens, MIA PaCa-2, 48 h, read-out: IC50 μM (2D MiaPaCa-2 culture)
Procedure, shortened: (§1)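 Cells in DMEM (high glucose, 10% FBS, 1% PenStrep) were seeded at 1 × 10³/well and kept at 37 °C, 5% CO2. At 70–75% confluence they were treated for 48 h in triplicate per concentration; GemHCl ran 5–60 μM, diluted from a PBS stock into medium. Viability: 0.05% resazurin added for 4 h, fluorescence read at ex 560/580, em 590/610 nm; percent viable cells calculated; n = 3.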

[2] = test system: MiaPaCa-2 cells; experiment: Cytotoxicity in 3D spheroid culture, Alamar blue assay; assay type: cell-based; settings: Homo sapiens, MIA PaCa-2, 48 h, read-out: IC50 μM (3D MiaPaCa-2 culture)
Procedure, shortened: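 MiaPaCa-2 cells were seeded at 3.0 × 10⁴/well in spheroid-forming plates and grown 72 h to form spheroids. Half the medium was then replaced with drug in growth medium for 48 h at 37 °C, 5% CO2. Resazurin (0.05%) was added for 4 h, and fluorescence was read at ex 560/580, em 590/610 nm to give percent viability.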

[3] = test system: PPCL-46 cells; experiment: Cytotoxicity in 2D culture, Alamar blue assay; assay type: cell-based; settings: Homo sapiens, 48 h, read-out: IC50 μM (2D PPCL-46 culture), 48 h treatment, mean ± SEM, n = 3
Procedure, shortened: as §1

[4] = test system: PPCL-46 cells; experiment: Cytotoxicity and spheroid integrity in 3D spheroid culture, Alamar blue assay; assay type: cell-based, human
[5] = Pharmacokinetic study after single intravenous bolus; assay type: in vivo; settings: mice, iv bolus 30 mg/kg Gem equivalent, one-compartment model
Procedure, shortened: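 Normal healthy mice were grouped as control, gemcitabine hydrochloride, or test compound. Each received a single intravenous bolus of 30 mg/kg gemcitabine equivalent; controls got 0.9% NaCl saline. Gemcitabine was measured in blood and tissue supernatants by peak area. Recovery was checked against control supernatants spiked with 0.5 μg/mL gemcitabine. Groups were compared by t-test.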

[6] = Acute toxicity: liver enzymes activity; assay type: in vivo, mice; settings: serum
Procedure, shortened: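 Blood was drawn 24 h after one IV dose of 30 mg/kg gemcitabine equivalent; controls were untreated. Serum was spun at 3500 rpm for 6 min, serially diluted, and run in triplicate in kit enzyme/substrate mixes at 37 °C. AST: glutamate standard, 450 nm. ALT: pyruvate standard, 595 nm. Activity = product formed × dilution / (reaction time × sample volume).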

[7] = test system: liver and kidney tissues; experiment: Acute toxicity: histology; assay type: in vivo, mice; settings: 30 mg/kg Gem equivalent, single iv bolus, H&E staining
Procedure, shortened: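 Normal healthy mice got one IV bolus of test compound or GemHCl at 30 mg/kg gemcitabine equivalent; controls got none. Liver and kidneys were rinsed in PBS and fixed in 10% neutral buffered formalin for 48 h at room temperature. Tissue was paraffin-embedded, cut at 5 μm, H&E-stained and examined by light microscopy at 20×.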

[8] = test system: EGFR; experiment: Immunohistochemical staining of PDX tumor sections; assay type: in vivo, human; settings: PDX tumor tissue of treated mice
Procedure, shortened: (§2)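 PDX tumours from treated mice were excised, PBS-washed, fixed 24 h in 10% buffered formalin and moved to 70% ethanol. Sections were immunostained for the target protein, dehydrated, coverslipped and scanned as whole slides at 40×. Staining was scored on the IHC scale (0, 1+, etc.).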

[9] = test system: HER2; experiment: Immunohistochemical staining of PDX tumor sections; assay type: in vivo, human; settings: PDX tumor tissue of treated mice
Procedure, shortened: as §2

[10] = test system: VEGF receptor; experiment: Immunohistochemical staining of PDX tumor sections; assay type: in vivo, human; settings: PDX tumor tissue of treated mice
Procedure, shortened: as §2

[11] = 24 h after 30 mg/kg Gem equivalent iv, mean ± SD, n = 3

Structure (SMILES): Nc1ccn([C@@H]2O[C@H](CO)[C@@H](O)C2(F)F)c(=O)n1 [GemHCl, Gemcitabine Hydrochloride]
- IC50 [1]: 45.7 ± 1.4 µM
- IC50 [2]: 55.8 ± 1.2 µM
- IC50 [3]: 75.5 ± 1.9 µM
- IC50 ([4]; Homo sapiens, 48 h, read-out: IC50 μM (3D PPCL-46 culture)): 95.2 ± 1.4 µM
- PPCL-46 spheroidal integrity after treatment ([4]; varying concentrations, images of spheroids): smaller surface spheroidal area with less non-spheroidal shapes
- AUC (0-t) [5]: 28200 ± 4300 ng·h/mL
- Vss (volume of distribution at steady state) [5]: 21.7 ± 3.6 μg/(μg/mL)
- AST level compared with control group ([6]; 30 mg/kg Gem equivalent): no statistically significant elevation
- ALT [6, 11]: 232 ± 28 mUnits/mL
- AST [6, 11]: 85 ± 9 mUnits/mL
- histopathological examination of kidney and liver compared to control [7]: no significant morphological changes
- EGFR expression (IHC score) [8]: IHC 1+
- HER2 expression (IHC score) [9]: IHC 2+
- VEGF receptor expression (IHC score) [10]: IHC 3+

Reference: article PMC7522377 (International Journal of Pharmaceutics: X, 2020)
